The record followed here is ChEMBL document CHEMBL4316585, “On the role of synthesized hydroxylated chalcones as dual functional amyloid-β aggregation and ferroptosis inhibitors for potential treatment of Alzheimer's disease” (Eur J Med Chem, 2019).

What is called inhibition is the change of the read-out against control, counted positive when it falls. What is called IC50 is the point on the concentration scale where inhibition reaches its midpoint.

Series [1] concerns SH-SY5Y. Briefly: Neuroprotective activity against amyloid beta (1 to 42)-induced neurodegeneration in human SH-SY5Y cells assessed as cell viability at 10 uM preincubated for 4 hrs followed by amyloid beta (1 to 42) addition and measured after 48 hrs by MTS assay (reference value: 60.4%). Type of series: functional. Conditions: for viability at 10 µM: read-out: Activity. For orientation: Tetrazolium dyes change colour on reduction, which living cells bring about.

Series [2] deals with Amyloid-beta precursor protein (Homo sapiens) (UniProt P05067). In words: Inhibition of HFIP-pretreated amyloid beta (1 to 42 residues) (unknown origin) self aggregation at 25 uM after 7 days by ThT-based fluorometric method relative to control. In outline: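 Aβ1-42 (25 μM) incubated with or without inhibitor (25 μM, 1:1) in 10 mM phosphate buffer pH 7.4 with 100 mM NaCl at 37 °C for 7 days. Inhibitor-only blanks included. Samples diluted in 50 mM glycine-NaOH pH 8.0 containing 5 μM ThT, fluorescence read at ex 440/em 485 nm. % inhibition = (1−IFi/IFc)×100 after background subtraction, triplicate.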
Amyloid-beta precursor protein (Homo sapiens), sequence (P05067 whole entry, the tested form may be a part): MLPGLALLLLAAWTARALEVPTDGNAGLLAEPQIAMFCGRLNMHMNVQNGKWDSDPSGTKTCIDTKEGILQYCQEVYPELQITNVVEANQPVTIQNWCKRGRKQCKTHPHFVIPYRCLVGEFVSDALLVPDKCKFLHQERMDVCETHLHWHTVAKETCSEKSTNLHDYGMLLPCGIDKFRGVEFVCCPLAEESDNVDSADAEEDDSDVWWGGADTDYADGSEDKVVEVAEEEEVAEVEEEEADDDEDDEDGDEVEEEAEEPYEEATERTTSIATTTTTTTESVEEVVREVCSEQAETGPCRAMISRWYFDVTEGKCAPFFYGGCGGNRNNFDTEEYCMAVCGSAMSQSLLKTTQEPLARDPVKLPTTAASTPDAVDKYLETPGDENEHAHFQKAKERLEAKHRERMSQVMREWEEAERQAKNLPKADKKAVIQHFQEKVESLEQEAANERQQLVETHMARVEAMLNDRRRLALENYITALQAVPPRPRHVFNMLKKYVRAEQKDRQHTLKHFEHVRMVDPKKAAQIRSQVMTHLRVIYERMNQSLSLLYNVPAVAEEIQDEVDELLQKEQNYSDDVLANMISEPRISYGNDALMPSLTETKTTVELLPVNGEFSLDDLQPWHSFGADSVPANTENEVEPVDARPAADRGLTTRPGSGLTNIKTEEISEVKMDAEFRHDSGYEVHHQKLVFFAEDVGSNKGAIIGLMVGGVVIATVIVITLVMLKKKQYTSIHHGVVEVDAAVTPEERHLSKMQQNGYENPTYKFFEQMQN

The subject of series [3] is SH-SY5Y. Briefly: (§1) Neurotoxicity against human SH-SY5Y cells assessed as cell viability at 10 to 40 uM after 24 hrs […] relative to control. Type of series: toxicity, cell-based. As to conditions: sh-sy5y, 24 h, 40 µM.
Series [4] relates to SH-SY5Y. Briefly: Neuroprotective activity against amyloid beta (1 to 42)-induced neurodegeneration in human SH-SY5Y cells assessed as cell viability at 0.5 uM preincubated for 4 hrs followed by amyloid beta (1 to 42) addition and measured after 48 hrs by MTS assay (reference value: 55.1%). Type of series: functional. As to conditions: read-out: Activity.
The subject of series [5] is SH-SY5Y. Briefly: Neuroprotective activity against amyloid beta (1 to 42)-induced neurodegeneration in human SH-SY5Y cells assessed as cell viability at 1 uM preincubated for 4 hrs followed by amyloid beta (1 to 42) addition and measured after 48 hrs by MTS assay (reference value: 55.1%). Conditions: read-out: Activity. The series is classed as functional.
For series [6], the system named is HEK293. In words: Inhibition of (1S,3R)-RSL3-induced ferroptosis in HEK293 cells preincubated for 4 hrs followed by (1S,3R)-RSL3 stimulation and measured at next day by MTS assay. Conditions: Homo sapiens.
Series [7] relates to SH-SY5Y. Briefly: Neuroprotective activity against amyloid beta (1 to 42)-induced neurodegeneration in human SH-SY5Y cells assessed as increase in cell viability at 1 uM preincubated for 4 hrs followed by amyloid beta (1 to 42) addition after 48 hrs by micrograph method. The series is classed as functional, cell-based. Summed up:
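SH-SY5Y cells pretreated with compound (1 μM), then exposed to Aβ1-42 (10 μM) for 48 h. Cell morphology and clumping assessed by light micrographs against vehicle and Aβ-alone cells.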

Series [8] relates to HEK293. In words: Inhibition of erastin-induced ferroptosis in HEK293 cells preincubated for 4 hrs followed by erastin stimulation and measured at next day by MTS assay. Type of series: functional, cell-based, Homo sapiens. In outline:
(§2)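 HEK-293 cells grown in DMEM with 10 % FBS, 1 % pen/strep and 1 mM sodium pyruvate, 37 °C, 5 % CO2. Seeded 5000/well for 24 h. Compounds at a range of concentrations added 4 h before ferroptosis induction with (1S,3R)-RSL3 (500 nM) or erastin (10 μM). MTS viability read 24 h after induction, normalized to vehicle. IC50 taken as the mean of ≥3 experiments.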

Series [9] concerns SH-SY5Y. Briefly: Inhibition of amyloid beta (1 to 42)-induced lipid peroxidation in human SH-SY5Y cells at 10 uM incubated for 48 hrs by BODIPY-C11'581/591 probe-based flow cytometric analysis. Type of series: functional, cell-based. In outline:
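SH-SY5Y seeded 2×10^4/well and adhered 24 h, then given compound with Aβ1-42 for 48 h. Stained with BODIPY-C11 581/591 (1 μM) for 30 min at 37 °C in the dark. Flow cytometry at ex 488, em 525±25 nm, 10,000 events. Untreated, DEM (1 mM) and Aβ-alone controls.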
On the technique in general: Flow cytometry measures light scatter and fluorescence of single cells or particles in a stream.

Series [10] in a line: as §1. Conditions: SH-SY5Y cells, read-out: Activity. Type of series: toxicity, cell-based.
The test system of series [11] is HEK293. Briefly: Inhibition of (1S,3R)-RSL3-induced ferroptosis in HEK293 cells preincubated for 4 hrs followed by erastin stimulation and measured at next day by MTS assay. Type of series: functional, cell-based, Homo sapiens. In outline:
as §2

Series [12] has as its system SH-SY5Y. Briefly: Inhibition of RSL3-induced lipid peroxidation in human SH-SY5Y cells at 10 uM incubated for 24 hrs by BODIPY-C11'581/591 probe-based flow cytometric analysis. Type of series: functional, cell-based. Summed up: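 SH-SY5Y seeded 2×10^4/well and adhered 24 h, then given compound plus RSL3 (500 nM) for 24 h. Stained with BODIPY-C11 581/591 (1 μM) for 30 min at 37 °C in the dark. Flow cytometry at ex 488, em 525±25 nm, 10,000 events. Controls: untreated (negative), DEM 1 mM, and RSL3 alone.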

[13] abbreviates: Homo sapiens, HEK293, read-out: IC50.

Activity calls are given as the source filed them. The calls are words filed in the database; no cut-off is given here.

In the case of `Cc1cccc(/C=C/C(=O)c2cc(O)cc(O)c2)c1`, the result in the series on SH-SY5Y [1] was Active. Further, in series [2], the inhibition is 27.2%. Further, the Activity entry in the series on SH-SY5Y [3] is on record as “Non-Toxic”.
For the molecule `COc1ccc(/C=C/C(=O)c2cccc(O)c2)cc1OC`, the inhibition result in series [2] is “inactive”. Also, the Activity result with SH-SY5Y [3] was “Non-Toxic”.
As to `COc1cc(/C=C/C(=O)CC(=O)/C=C/c2ccc(O)c(OC)c2)ccc1O` [CURCUMIN], the viability at 10 µM in the series on SH-SY5Y [1] is 76%.
Regarding `COCOc1ccc(C(=O)/C=C/c2ccc(OC)cc2)c(O)c1OCOC`, the viability at 10 µM in the series with SH-SY5Y [1] lay in the range of 72 to 84.9%. Further, in series [2], the inhibition is 16.4%. For the same molecule, the Activity entry in the series on SH-SY5Y [3] is listed as “Non-Toxic”.
In the case of `COc1ccc(/C=C/C(=O)c2cc(O)cc(O)c2)cc1`, in the series with SH-SY5Y [1], the result was Active. In addition, the inhibition in [2] worked out at 19%. The Activity result in the series with SH-SY5Y [3] is “Non-Toxic”.
On to `Cc1cccc(/C=C/C(=O)c2ccc(O)c(O)c2O)c1`, for which the viability at 0.5 µM in the series on SH-SY5Y [4] lay within 66.7 to 73.8%. Moreover, the viability at 1 µM in the series on SH-SY5Y [5] was 70.8 to 77.5%. Also, the results for the 50% inhibitory concentration (IC50) in the series with HEK293 [6] and in the series on HEK293 [8] (setting [13]) were 450 nM and 3810 nM, respectively. Besides, in the series with SH-SY5Y [7], the outcome was Active. Further, the viability at 10 µM with SH-SY5Y [1] lay within 96.5 to 106%. Further, the inhibition in series [2] was in the range of 70.3 to 76.3%. Moreover, the inhibition entry in the series on SH-SY5Y [9] was “Active”. The Activity result in the series on SH-SY5Y [3] is given as “Non-Toxic”.
In the case of `Cc1cccc(/C=C/C(=O)c2cccc(O)c2)c1`, in series [2], the inhibition result is “inactive”. In addition, in [10], the viability at 24 h, up to 40 µM lay within 73.6 to 77.4%.
Regarding `O=C(O[C@@H]1Cc2c(O)cc(O)cc2O[C@@H]1c1cc(O)c(O)c(O)c1)c1cc(O)c(O)c(O)c1` [EPIGALOCATECHIN GALLATE], the viability at 0.5 µM with SH-SY5Y [4] is 60.1%. For the same molecule, the viability at 1 µM in the series on SH-SY5Y [5] was determined as 63%. Moreover, the viability at 10 µM with SH-SY5Y [1] came out at 92.5%. In addition, the IC50 entry in the series with HEK293 [11] and in the series with HEK293 [8] (hek293) was “Not Active” throughout. Moreover, the inhibition in series [2] amounted to 52.9%.
On to `COCOc1ccc(C(=O)/C=C/c2cccc(Cl)c2)c(O)c1OCOC`, for which the viability at 10 µM with SH-SY5Y [1] lay in the range of 72 to 84.9%. In addition, the inhibition in series [2] was found to be 16.4%. The Activity entry in the series on SH-SY5Y [3] is “Non-Toxic”.
As to `O=C(/C=C/c1cccc(Cl)c1)c1ccc(O)c(O)c1O`, the viability at 0.5 µM in the series with SH-SY5Y [4] was 66.7 to 73.8%. Also, the viability at 1 µM in the series with SH-SY5Y [5] was 70.8 to 77.5%. Also, the inhibition entry in the series with SH-SY5Y [12] is “Active”. In addition, the figures for the half-inhibitory concentration (IC50) in the series with HEK293 [6] and in the series on HEK293 [8] (setting [13]) were 860 nM and 3150 nM, respectively. Besides, in the series with SH-SY5Y [7], the outcome was Active. For the same molecule, the viability at 10 µM in the series on SH-SY5Y [1] lay within 96.5 to 106%. In addition, in series [2], the inhibition is 70.3 to 76.3%. For the same molecule, the Activity result with SH-SY5Y [3] is reported as “Non-Toxic”.
As for `COc1ccc(/C=C/C(=O)c2ccc(O)c(O)c2O)cc1`, in the series with SH-SY5Y [4], the viability at 0.5 µM is 66.7 to 73.8%. For the same molecule, the viability at 1 µM with SH-SY5Y [5] lay within 70.8 to 77.5%. Also, in the series with SH-SY5Y [12], the inhibition result was “Active”. Also, the results for the IC50 with HEK293 [6] and in the series on HEK293 [8] (setting [13]) were 1770 nM and 3880 nM, respectively. In addition, the result in the series with SH-SY5Y [7] was Active. Also, the viability at 10 µM in the series with SH-SY5Y [1] lay in the range of 96.5 to 106%. Besides, the inhibition in [2] lay in the range of 70.3 to 76.3%. For the same molecule, in the series on SH-SY5Y [3], the Activity entry is recorded as “Non-Toxic”.
Take `COCOc1ccc(C(=O)/C=C/c2cccc(C)c2)c(O)c1OCOC`: the viability at 10 µM in the series with SH-SY5Y [1] lay within 72 to 84.9%. Also, in series [2], the inhibition turned out to be 16.4%. For the same molecule, in the series with SH-SY5Y [3], the Activity result is “Non-Toxic”.
